In ChEMBL document CHEMBL1128416, “Synthesis and evaluation of 6,7-dihydroxy-2,3,4,8,9,13b-hexahydro-1H- benzo[6,7]cyclohepta[1,2,3-ef][3]benzazepine, 6,7-dihydroxy- 1,2,3,4,8,12b-hexahydroanthr[10,4a,4-cd]azepine, and 10-(aminomethyl)-9,10- dihydro-1,2-dihydroxyanthracene as conformationally restricted analogs of …” (J Med Chem, 1995) one finds K0.5 data, which are given here for five compounds.

Some results are limits rather than exact numbers.

Common to all, as to conditions: Striatum; Membrane
Assay [1] deals with D(1A) dopamine receptor (Rattus norvegicus) (UniProt P18901). The assay is described as follows: Binding affinity to the dopamine receptor D1 by displacing [3H]-SCH- 23390 radio-ligand in rat striatal membranes by using radioligand competition assay. Type of assay: cell membranes. In a few lines: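 Striata from male Sprague-Dawley rats (200–400 g), fresh or stored at -70 °C. Homogenized in ice-cold 50 mM HEPES with 4.0 mM MgCl2, pH 7.4, washed twice by centrifugation at 27000g, and resuspended at ~2.0 mg wet weight/mL. Membranes were incubated with 0.3 nM [3H]SCH 23390 and increasing test concentrations for 15 min at 37 °C. Nonspecific binding defined with 1 μM SCH 23390. Filtered, scintillation counted, IC50 derived.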
Chain of D(1A) dopamine receptor (Rattus norvegicus) (P18901 whole entry): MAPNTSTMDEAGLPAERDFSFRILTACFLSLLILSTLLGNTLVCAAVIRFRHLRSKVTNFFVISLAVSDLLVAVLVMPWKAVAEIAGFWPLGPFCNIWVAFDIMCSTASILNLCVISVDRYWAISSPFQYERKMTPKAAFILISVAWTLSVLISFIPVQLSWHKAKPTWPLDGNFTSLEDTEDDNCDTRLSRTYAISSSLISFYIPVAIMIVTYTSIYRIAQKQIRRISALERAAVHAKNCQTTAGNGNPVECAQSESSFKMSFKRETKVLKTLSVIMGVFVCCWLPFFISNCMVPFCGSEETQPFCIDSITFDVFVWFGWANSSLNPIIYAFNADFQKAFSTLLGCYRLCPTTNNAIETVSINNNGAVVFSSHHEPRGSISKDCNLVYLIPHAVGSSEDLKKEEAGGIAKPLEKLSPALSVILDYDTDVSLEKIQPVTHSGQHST
Background: Loss of bound radioactivity is the signal in a displacement assay; it reports binding, not function.

For assay [2], the target named is D(2) dopamine receptor (Rattus norvegicus) (UniProt P61169). The assay is described as follows: Binding affinity towards Dopamine receptor D2 by displacing [3H]spiperone radio-ligand in rat striatal membranes by using radioligand competition assay. Type of assay: cell membranes. In a few lines: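 Same rat striatal membrane preparation as the D1 assay: HEPES/MgCl2 buffer, pH 7.4, 37 °C incubation, filtration and scintillation counting. [3H]spiperone was the radioligand, competed with increasing test concentrations. IC50 derived from the displacement data.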
Chain of D(2) dopamine receptor (Rattus norvegicus) (P61169 whole entry): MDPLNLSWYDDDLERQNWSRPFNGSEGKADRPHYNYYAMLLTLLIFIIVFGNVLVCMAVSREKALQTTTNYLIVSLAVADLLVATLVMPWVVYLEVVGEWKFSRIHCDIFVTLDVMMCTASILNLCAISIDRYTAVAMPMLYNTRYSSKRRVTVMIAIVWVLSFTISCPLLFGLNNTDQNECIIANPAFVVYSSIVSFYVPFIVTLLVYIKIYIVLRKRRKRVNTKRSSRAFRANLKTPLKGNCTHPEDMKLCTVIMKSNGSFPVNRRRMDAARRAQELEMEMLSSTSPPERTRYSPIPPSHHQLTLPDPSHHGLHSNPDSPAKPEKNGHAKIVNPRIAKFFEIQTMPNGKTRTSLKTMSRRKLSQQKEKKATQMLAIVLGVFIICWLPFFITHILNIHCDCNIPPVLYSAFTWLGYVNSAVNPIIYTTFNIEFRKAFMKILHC

Assay [3] concerns the target D(1A) dopamine receptor (Rattus norvegicus) (UniProt P18901).

Turning to `Oc1cc2c3c(c1O)Cc1ccccc1C3CNCC2` (stereo not given), the K0.5 in assay [1] is 590 nM; in assay [2] it was 1250 nM.

As for `Oc1cc2c3c(c1O)CCc1ccccc1C3CNCC2` (stereo not given), the K0.5 in assay [1] turned out to be 372 nM; in assay [2], 2150 nM.

For the compound `Oc1cc2c(cc1O)[C@H]1c3ccccc3CN[C@@H]1CC2`, the K0.5 in assay [2] was determined as 29 nM; in assay [3], 2.4 nM.

As for `NCC1c2ccccc2Cc2c1ccc(O)c2O` (stereo not given), the K0.5 in assay [1] and in assay [2] was greater than 2500 nM in each case.

In the case of `Oc1cc2c(cc1O)[C@@H](c1ccccc1)CNCC2`, the figures for the K0.5 in assay [1] and in assay [2] were 11.1 nM and 1870 nM, respectively.
